# TAAR1 ag = human TAAR1 agonism | activation, % at 3 µM | Q96RJ0 | AID 624467 | CHO RD-HGA16 TAAR1, Fluo-8 calcium fluorescence; vehicle wells 0%, saturating PEA agonist 100% | 360,000 compounds, 0.99% hits;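 active means activation above the mean activation of all test compounds in the run plus 3 SD, cut at about 38% in these data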
#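 Test system: RD-HGA16 (CHO) cells co-expressing Gα16 and hTAAR1 | Doses: Single dose, 3 µM | Schedule: 17-24 h seeding, 75 min 37 °C dye, 30 min RT | Evaluation: % activation from peak over basal fluorescence ratio, DMSO-to-PEA scaled | Technique: Kinetic Fluo-8 calcium fluorescence | Benchmarks: Low control DMSO, high control PEA (EC100)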
# OX1R antag-1 = antagonists of human orexin 1 receptor | 330,000 compounds, 0.43% hits | inhibition, % at 5 µM | CHO/OX1R cells, Fluo-8 calcium fluorescence, orexin A | AID 434989;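 active means inhibition above its plate's threshold, mean inhibition of all tested compounds on the plate plus 3 SD, cut at about 37% in these data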;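 further: 0% = orexin A challenge wells and 100% = SB-334867-A antagonist wells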
# NTR1 agonist = activates human neurotensin receptor 1; P30989; NTR1-U2OS beta-arrestin-GFP spot imaging, agonist mode; activation, % at 20 µM; 330,000 compounds, 0.17% hits;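 active means activation at or above 40% of the spot to cytoplasm intensity ratio, with at least 20 cells analyzed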;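 further: 0% = DMSO without peptide and 100% = 100 nM NTR1 peptide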
# Target sequence (P30989 whole entry, looked up): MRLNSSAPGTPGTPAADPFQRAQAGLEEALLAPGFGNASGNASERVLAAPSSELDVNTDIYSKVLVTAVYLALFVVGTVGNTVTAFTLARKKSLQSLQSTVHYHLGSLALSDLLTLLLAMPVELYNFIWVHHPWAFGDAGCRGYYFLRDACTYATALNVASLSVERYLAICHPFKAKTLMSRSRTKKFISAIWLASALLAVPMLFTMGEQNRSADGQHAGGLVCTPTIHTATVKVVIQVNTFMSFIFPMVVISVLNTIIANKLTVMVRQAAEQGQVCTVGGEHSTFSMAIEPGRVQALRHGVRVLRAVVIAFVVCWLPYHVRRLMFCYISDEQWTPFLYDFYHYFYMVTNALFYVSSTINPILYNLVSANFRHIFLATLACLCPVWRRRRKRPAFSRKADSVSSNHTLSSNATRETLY
# TAAR1 antagonist = antagonists of human TAAR1; Q96RJ0; CHO RD-HGA16 TAAR1, Fluo-8 calcium fluorescence, antagonist; inhibition, % at 3 µM; 360,000 compounds, 1.5% hits;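 active means inhibition above a per-plate cutoff, the mean inhibition of test compounds on that plate plus 3 SD, cut at about 49% in these data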;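 further: 0% = DMSO plus EC80 beta-PEA response and 100% = DMSO alone without agonist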
#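 Assay system: CHO-derived RD-HGA16 cells stably expressing human TAAR1 plus Gα16. Timing: 140 s kinetic read after compound, 140 s after agonist. Technique: kinetic Fluo-8 calcium fluorescence measurement. Measure: % inhibition of agonist calcium response.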
# CHO parental Ca = counter-screen for OX1R antagonists: effect in parental CHO cells; 330,000 compounds, 0.63% hits; AID 463079; inhibition, % at 5.6 µM; parental CHO-K1, ATP-induced calcium, Fluo-8 fluorescence;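 active means inhibition above that plate's mean sample inhibition plus 3 SD, cut at about 26% in these data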;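 further: 0% = ATP-challenged DMSO wells and 100% = DMSO wells without ATP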
#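 Material: parental CHO cells / Compound: single nominal dose of 5.6 µM per compound / Signal: Fluo-8 fluorescence / Replicates: singlicate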
# OX1R antag-2 = antagonists of human orexin 1 receptor (OX1R) | O43613 | OX1R-expressing cells, FRET antagonist read-out | inhibition, % at 6.6 µM | 330,000 compounds, 1.8% hits | AID 485270; in the data active means inhibition mostly above about 38%, no sharp cut-off; inactive means mostly below about 40%;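 further: 0% = agonist challenge alone and 100% = reference antagonist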
# * = called active by the depositor; . = no result given. Hits are enriched below; roughly 4% of the tested compounds scored in any of these assays.
SMILES,TAAR1 ag,OX1R antag-1,NTR1 agonist,TAAR1 antagonist,CHO parental Ca,OX1R antag-2
O=C(NNC(=O)c1ccc(Br)s1)c1ccc(F)c(S(=O)(=O)N2CCOCC2)c1,-0.8,14.7,1.9,3.3,-2.9,7.4
O=C(Nc1nnc(-c2cccs2)o1)c1cc(-c2ccccc2)nc2ccccc12,21.7,-5.3,7.0,-8.0,-5.1,46.2*
O=C(CSc1cn(CCNC(=O)c2ccccc2F)c2ccccc12)NCC1CCCO1 (stereo not given),5.1,5.5,0.9,-14.8,-21.8,21.2
O=S(=O)(NCc1csc(-c2cccnc2)n1)c1ccc2c(c1)OCCO2,0.1,-1.2,-1.9,-17.6,-12.4,71.7*
CC(C(=O)N1CCc2ccccc2C1)N(c1ccccc1)S(C)(=O)=O (stereo not given),4.1,-19.5,0.5,-3.4,-16.9,4.2
Cc1cccc(C=NNc2cc(C)c3cccc(C)c3n2)n1,-0.2,.,.,0.2,.,.
COc1ccc(-c2nc3c(c(SCC(=O)N4CCOCC4)n2)Cc2c(CO)cnc(C)c2O3)cc1,4.6,-6.1,3.1,-12.2,-30.8,13.5
COc1cc(-c2noc(-c3cccs3)n2)cc(OC)c1OC,6.2,-13.2,1.7,10.1,-23.7,48.3*
Cc1ccnc(SCC(=O)Nc2sc3c(c2C#N)CCCC3)n1,13.9,74.2*,4.2,29.8,69.1*,80.2*
CCNC(=S)N/N=C/c1ccc(OCC(=O)Nc2ccc(OC)cc2)c(OC)c1,17.4,-1.9,-1.1,51.1*,-2.6,5.8
C[C@H](NC(=O)c1nc[nH]c1C(=O)NC1CCN(C(=O)OC(C)(C)C)CC1)C(=O)OCc1ccccc1,8.8,-9.6,0.4,56.5*,-22.4,19.0
O=C(N/N=C/c1ccc([N+](=O)[O-])o1)c1sc2ccccc2c1Cl,-0.9,-11.1,5.5,-33.5,0.5,23.8
O=C(Nc1ccc2snnc2c1)Nc1cccc2ccccc12,11.9,6.2,9.0,0.6,27.2*,57.9*
O=C(CCCO)NNc1c2ccccc2nc2ccccc12,1.6,-4.1,-1.0,6.2,-1.2,13.2
Cc1ccccc1-c1cccc2c3c([nH]c12)[C@@H]1C[C@H]2[C@@H](C(=O)N1CC3)[C@H](C)ON2C,3.8,.,.,39.0,.,.
O=C1C2C3c4ccccc4C(c4ccccc43)[C@@H]2C(=O)N1c1cccnc1 (stereo not given in full),9.1,-10.8,1.5,49.5*,-18.4,25.5
C[C@H](NC(=O)c1nc[nH]c1C(=O)N[C@@H](Cc1ccccc1)C(=O)OCc1ccccc1)C(=O)OCc1ccccc1,7.1,3.0,20.4,27.3,-18.4,23.1
c1coc(CNc2nc(-c3cccs3)cs2)c1,-0.2,-4.3,0.4,-4.9,7.6,10.9
COc1ccc(CNC(=O)CN(Cc2ccccc2F)C(=O)c2csnn2)cc1,4.7,-32.2,-0.4,2.2,-21.9,14.7
O=C(O)C(Cc1c[nH]c2ccccc12)NS(=O)(=O)c1cccc2nsnc12 (stereo not given),3.6,-6.4,-1.4,-26.3,-6.0,61.0*
CCOC(=O)C1CCCN(C(=O)CCc2nnc(-c3ccc(C(C)=O)s3)o2)C1 (stereo not given),25.9,-13.9,-0.1,5.0,-10.8,42.2*
Cc1sc2nc(CSC(C)C(=O)Nc3ccc(C#N)cc3)[nH]c(=O)c2c1C (stereo not given),2.9,3.4,-0.1,-3.3,-15.1,22.0
CC(=O)Nc1ccc(NC(=O)c2ccc(S(=O)(=O)N(C)c3ccccc3)cc2)cc1,4.6,0.2,3.9,22.5,-13.2,6.2
Fc1ccc(-n2nnc(-c3ncc[nH]3)n2)cc1,.,-1.8,0.1,.,4.2,31.6
Cc1cc(C(=O)NNC(=O)c2cccc([N+](=O)[O-])c2)n[nH]1,11.8,6.7,-1.9,-4.7,-0.9,28.1*
SMILES,TAAR1 ag,OX1R antag-1,NTR1 agonist,TAAR1 antagonist,CHO parental Ca,OX1R antag-2
O=C(NNC(=O)c1ccccc1[N+](=O)[O-])c1cnccn1,5.4,-4.7,-1.9,-4.5,-5.7,8.1
N#Cc1nc(Cc2ccccc2)oc1NCc1cccnc1,8.2,-13.5,-1.2,-9.5,-10.6,9.9
CCOC(=O)c1c(C)oc2c1c(C(c1ccccc1)N1CCOCC1)c(O)c1ccccc12 (stereo not given),16.9,-13.6,21.4,-9.0,-24.2,61.7*
O=C(NCc1cccnc1)C(=O)N/N=C/c1ccc([N+](=O)[O-])cc1,8.7,-28.7,0.6,-16.5,-4.1,58.8*
O=C(Nc1ccc(Cl)cc1)Nc1ccc(Cl)c(Cl)c1,18.4,84.3*,10.6,65.6*,79.4*,43.3*
O=C(Cc1cccs1)NCCSc1c(-c2ccc(Cl)cc2)[nH]c2ccccc12,1.0,-19.8,9.7,49.0*,-3.2,13.8
CC(OC(=O)c1ccc([N+](=O)[O-])s1)C(=O)NC1CCCCC1C (stereo not given),-0.1,-5.3,-0.4,-2.8,-16.9,38.0*
Cc1cccc(C)c1NC(=O)C(c1ccccc1)N1CCN(c2ccc(C(F)(F)F)cn2)CC1 (stereo not given),2.6,.,.,-11.3,.,.
O=C(COC(=O)c1ccccc1O)NCCc1c[nH]c2ccccc12,6.6,14.0,-0.7,26.5,-18.4,3.0
O=C(Nc1cc(-c2ccccc2)[nH]n1)c1ccc(Cl)cc1,-1.7,-23.6,2.2,-32.4,-9.7,15.2
COc1ccc(OC)c(NC(=O)C(C)SCc2nc3sc(C)c(C)c3c(=O)[nH]2)c1 (stereo not given),6.1,23.2,-1.9,-2.2,-33.1,53.7*
O=C(CCCN1C(=O)/C(=C\c2ccccc2)SC1=S)N1CCOCC1,7.4,46.2*,0.0,18.0,33.0*,31.6
O=S(=O)(c1ccccc1)N1CCC(O)(CSc2ccc(Cl)cc2)CC1,7.7,45.6*,6.8,21.9,61.6*,24.8
Cc1ccc(S(=O)(=O)c2ccc([N+](=O)[O-])o2)cc1,-0.9,.,.,-4.4,.,.
COc1ccccc1C(=O)NC(=S)Nc1cccnc1Cl,-3.6,-9.2,0.9,7.2,-22.5,47.5*
CC(=O)Nc1ccc(S(=O)(=O)N2CCN(c3ccc([N+](=O)[O-])cc3)CC2)cc1,4.5,.,-0.8,19.9,.,.
Fc1ccc2[nH]c3c(N4CCc5ccccc5C4)ncnc3c2c1,6.0,11.0,8.8,42.4,65.0*,56.4*
COC(=O)[C@]12C[C@H](CC(=O)N3CCOCC3)C(=O)N(CCC3=CCCCC3)C1=C[C@H](COCc1ccccc1)O[C@@H]2C,3.3,.,.,-38.1,.,.
OC(CNCCC1C=Nc2ccccc21)Cn1c2ccc(Cl)cc2c2cc(Cl)ccc21 (stereo not given),39.7*,39.2,.,42.4,55.7*,3.0
O=C1/C(=C\c2c(NCCOCCO)nc3ccccn3c2=O)SC(=S)N1Cc1ccco1,40.8*,36.9,0.6,61.7*,34.4*,-6.0
CC1=C(C(=O)N(C(C)C)C(C)C)CC(CC(=O)NCCCN(C)C)C(=O)N1CCCN1CCCC1=O (stereo not given),3.8,.,.,-7.3,.,.
NS(=O)(=O)c1ccc(CCNC(=O)c2ccc(C#CC3(O)CCCCC3)cc2)cc1,22.9,2.7,1.4,68.2*,10.7,18.9
O=C(Nc1ccc(N2CCOCC2)cc1)C1(c2ccc(Cl)cc2)CCC1,43.5*,-1.2,3.9,26.7,-8.7,1.4
COc1cc(CCC(=O)Nc2ccc(C)c(S(=O)(=O)N3CCCCCC3)c2)cc(OC)c1OC,14.6,25.1,1.5,50.1*,-8.2,14.8
